Test results taken from ChEMBL document CHEMBL2401666, “Structure-based design of novel HCV NS5B thumb pocket 2 allosteric inhibitors with submicromolar gt1 replicon potency: discovery of a quinazolinone chemotype” (Bioorg Med Chem Lett, 2013).

Key:
[1] = Half life in human liver microsomes at 2 uM; assay type: ADME, Microsome
[2] = Permeability across apical to basolateral side in human Caco2 cells at 10 uM; assay type: ADME, cell-based; conditions: Caco-2, read-out: permeability
In short: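 Caco-2 monolayer, apical-to-basolateral transport at 10 µM across a pH 6.8–7.4 gradient; apparent permeability in cm/s ×10^-6.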

[3] = Half life in rat liver microsomes at 2 uM; assay type: ADME, Microsome
[4] = Lipophilicity, log D of the compound at pH 7.4; assay type: physicochemical; conditions: buffer

Row | half-life at 2 µM [1] | Papp A→B at 10 µM [2] | half-life at 2 µM [3] | logD [4] | SMILES
1 |  |  |  | 2.5 | O=c1nc[nH]c2ccc(Oc3ncccc3C(F)(F)F)cc12
2 |  |  |  | 3.3 | O=c1ncn(CC2CCCC2)c2ccc(Oc3ncccc3C(F)(F)F)cc12
3 |  |  |  | 3.7 | Cc1ccc(Cn2cnc(=O)c3cc(Oc4ncccc4C(F)(F)F)ccc32)cc1
4 | 93 min | 7.1 ×10⁻⁶ cm/s | 60 min |  | O=c1ncn(Cc2ccc(Br)cc2F)c2ccc(Oc3ncccc3C(F)(F)F)cc12
5 | 45 min | 8.4 ×10⁻⁶ cm/s | 15 min | 3.8 | Cc1ccc(Cn2cnc(=O)c3cc(Oc4ncccc4C(F)(F)F)ccc32)c(F)c1
6 | 110 min | 13 ×10⁻⁶ cm/s | 31 min |  | O=c1ncn(Cc2ccc(F)cc2F)c2ccc(Oc3ncccc3C(F)(F)F)cc12
7 | 123 min | 12 ×10⁻⁶ cm/s | 38 min | 3.3 | O=c1ncn(Cc2c(F)cc(F)cc2F)c2ccc(Oc3ncccc3C(F)(F)F)cc12

More lines, now with the values behind:

Row | SMILES | half-life at 2 µM [1] | Papp A→B at 10 µM [2] | half-life at 2 µM [3] | logD [4]
8 | CC(C)N(c1ccc(Oc2ccccc2C(F)(F)F)cc1C(=O)O)C(=O)[C@H]1CC[C@H](C)CC1 | 119 min | 17 ×10⁻⁶ cm/s | 92 min | 
9 | COc1ccc2c(c1)c(=O)ncn2Cc1ccc(F)cc1F |  |  |  | 1.8
10 | O=c1ncn(Cc2ccc(F)cc2F)c2ccc(Oc3ccncc3C(F)(F)F)cc12 |  |  |  | 3
11 | COc1ccnc(Oc2ccc3c(c2)c(=O)ncn3Cc2ccc(F)cc2F)c1C(F)(F)F | 80 min | 11 ×10⁻⁶ cm/s | 26 min | 3.5
12 | O=c1ncn(Cc2c(F)cc(F)cc2F)c2ccc(Oc3cnccc3C(F)(F)F)cc12 |  |  |  | 3
13 | O=c1ncn(Cc2c(F)cc(F)cc2F)c2ccc(Oc3cccnc3C(F)(F)F)cc12 | > 300 min | 11 ×10⁻⁶ cm/s | 22 min | 2.9
14 | O=c1ncn(Cc2c(F)cc(F)cc2F)c2ccc(Oc3ccccc3C(F)(F)F)cc12 |  |  |  | 4.2
15 | O=c1ncn(Cc2c(F)cc(F)cc2F)c2ccc(Oc3ccccc3)cc12 |  |  |  | 3.2
16 | COc1ccnc(Oc2ccc3c(c2)c(=O)ncn3Cc2c(F)cc(F)cc2F)c1C(F)(F)F | 84 min | 7.9 ×10⁻⁶ cm/s | 15 min | 3.3
17 | CC(C)N(c1ccc(Oc2ncccc2C(F)(F)F)cc1C(=O)O)C(=O)[C@H]1CC[C@H](C)CC1 | 69 min | 19 ×10⁻⁶ cm/s | 60 min | 
18 | O=c1ncn(Cc2ccc(F)cc2F)c2cc(F)c(Oc3ncccc3C(F)(F)F)cc12 |  |  |  | 3.9
